The source of these data is ChEMBL document CHEMBL1926571, “Design, synthesis and the effect of 1,2,3-triazole sialylmimetic neoglycoconjugates on Trypanosoma cruzi and its cell surface trans-sialidase” (Bioorg Med Chem, 2012).

A value given as a limit tells only on which side of the number the result lay.

The test system of data set [1] is Trypanosoma cruzi. Kind of data set: (§1) Inhibition of Trypanosoma cruzi trans-Sialidase. The note with it: concentration not given here.
Data set [2] deals with Trypanosoma cruzi. Kind of data set: Inhibition of Trypanosoma cruzi N-terminus His-tagged trans-Sialidase using MuNANA as substrate at 0.5 mM after 10 mins by fluorometric analysis. In outline: (§2)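 Recombinant His-tagged 70 kDa enzyme truncated of C-terminal repeats, retaining catalytic N-terminal domain. Triplicate wells: pH 7.4 phosphate buffer, enzyme and inhibitor (added as 4.0 or 2.0 mM solution, 1.0 or 0.5 mM final) preincubated 10 min at 26 °C; MuNANA added at 0.1 mM final. Released methylumbelliferone fluorescence (ex 360/em 460 nm) read after 10 min; percent inhibition.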

Data set [3] deals with Trypanosoma cruzi. Kind of data set: Antitrypanosomal activity against Trypanosoma cruzi […] infected in monkey LLC-MK2 cells after 4 days by beta-galactosidase reporter gene assay. The settings on record: LLC-MK2, 96 h. It counts as functional, organism-based. In outline:
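LLC-MK2 cells in phenol-red-free RPMI with 10% FBS, 2×10^3/well, grown 24 h, then infected with 1×10^4 trypomastigotes of T. cruzi Tulahuen expressing E. coli β-galactosidase; compounds added 24 h later (0.5 mM–3.5 µM) for 4 days. Lysed with PBS/0.5% Triton X-100 containing 100 µM CPRG, 4 h at 37 °C, A570. Concentration giving 50% trypanocidal activity reported as IC50.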

Data set [4] relates to Trypanosoma cruzi. Kind of data set: Inhibition of Trypanosoma cruzi N-terminus His-tagged trans-Sialidase using MuNANA as substrate at 1 mM after 10 mins by fluorometric analysis. In outline:
as §2

Data set [5] can be described thus: Cytotoxicity against C57BL/6 mouse spleen cells assessed as cell death at 500 to 780 uM mM after 24 hrs by propidium iodide staining-based flow cytometric analysis. The note with it: 7.8 µM, in the assay text read “500 to 7.8 uM” for “500 to 780 uM”. In outline: (§3)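 Spleen cells from C57BL/6 mice, red cells lysed 5 min (Tris-HCl pH 7.5/ammonium chloride), in RPMI 1640 with 10% FBS at 5×10^5 cells/well, exposed to a range of compound concentrations for 24 h at 37 °C. Tween 20 at 0.5% as death control. Stained with 10 µg/mL propidium iodide, read by flow cytometry.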
For orientation: Flow cytometry measures light scatter and fluorescence of single cells or particles in a stream.

The nature of data set [6]: as §1.
Data set [7] can be described thus: Cytotoxicity against C57BL/6 mouse spleen cells assessed as cell death at 0.5 mM after 24 hrs by propidium iodide staining-based flow cytometric analysis. The settings on record: 500 µM. Summed up:
as §3

Data set [8] in a line: Cytotoxicity against C57BL/6 mouse spleen cells assessed as cell death at 250 to 780 uM mM after 24 hrs by propidium iodide staining-based flow cytometric analysis. The note with it: 7.8 µM, in the assay text read “250 to 7.8 uM” for “250 to 780 uM mM”. Summed up: as §3
Data set [9] in a line: Binding affinity to Trypanosoma cruzi trans-Sialidase by surface plasmon resonance assay.

Broadly, the inhibition is how much of the control response was suppressed. Consider `CCCCCCCCO[C@@H]1O[C@H](CO)[C@H](O)[C@H](O)[C@H]1O`, for which the inhibition in data set [1] stood at 84%.
What is called IC50 is the concentration needed to halve the response being measured. As to `CC(=O)N[C@H]1[C@H]([C@H](O)[C@H](O)CO)O[C@@](OCc2cn([C@H]3[C@@H](O)[C@H](O)O[C@H](CO)[C@@H]3O)nn2)(C(=O)O)C[C@@H]1O`, the inhibition in [2] worked out at 1.5%; in data set [4], 69%. The compound further had an IC50 in data set [3] greater than 2000 µM. Besides, the Activity result in [5] was “Non-toxic”.
`Cc1ccc(S(=O)(=O)Nc2cccc(C(=O)/C=C/c3ccc(O)c(O)c3)c2)cc1` returned an IC50 in data set [6] of 2500 nM.
On to `CO[C@H]1O[C@H](CO)[C@H](O)[C@H](OCc2cn(C(C(=O)O)C(C)O)nn2)[C@H]1O` (some centres undefined), for which the inhibition in [2] was found to be 1.5%; in [4], 5%. The compound further showed an IC50 in data set [3] of 369 µM. Besides, in data set [7], the Activity was greater than 80%.
Consider `CCCCCCCCO[C@@H]1O[C@H](COC)[C@H](O)[C@H](O)[C@H]1O`, for which the inhibition in data set [1] came out at 75%.
For the compound `CC(=O)N[C@H]1[C@H]([C@H](O)[C@H](O)CO)O[C@@](OCc2cn([C@@H]3O[C@H](CO)[C@H](O)[C@H](O)[C@H]3O)nn2)(C(=O)O)C[C@@H]1O`, the figures for the inhibition in [2] and in data set [4] were 1.5% and 88%, respectively. The IC50 in data set [3] worked out at 475 µM. The Activity in data set [7] is given as greater than 80%.
`O=c1c(O)c(-c2cc(O)c(O)c(O)c2)oc2cc(O)cc(O)c12` [MYRICETIN] came in with an IC50 in data set [6] of 580 nM.
Turning to `O=C(Cn1ccnc1[N+](=O)[O-])NCc1ccccc1` [BENZNIDAZOLE], 125 µM corresponded to half-maximal inhibition in data set [3] (IC50).
In data set [6], `Cc1ccc(S(=O)(=O)N2c3ccccc3C(=O)C3=Cc4cc(O)c(O)c5c(O)c(O)cc(c45)C32)cc1` (centres undefined) registered a concentration for half-maximal inhibition (IC50) of 600 nM.
With `CC(=O)N[C@H]1[C@H]([C@H](O)[C@H](O)CO)O[C@@](OCc2cn(C[C@H]3O[C@H](O)[C@H](O)[C@@H](O)[C@H]3O)nn2)(C(=O)O)C[C@@H]1O`, the inhibition is 30% in data set [2] and 91% in [4]. Besides, the Activity entry was “Non-toxic” in [8] and 55% in [7]. This compound also had an IC50 in data set [3] of 260 µM.
As to `CC(=O)N[C@H]1[C@H]([C@H](O)[C@H](O)CO)O[C@@](OCc2cn([C@@H]3[C@@H](O)[C@@H](O)O[C@H](CO)[C@H]3O)nn2)(C(=O)O)C[C@@H]1O`, the inhibition worked out at 1.5% in data set [2] and 67% in data set [4]. In data set [3], this compound gave an IC50 of 726 µM. Moreover, the Activity result in data set [5] is on record as “Non-toxic”.
Regarding `Cc1ccc(S(=O)(=O)Nc2ccc(C(=O)/C=C/c3ccc(O)c(O)c3)cc2)cc1`, the IC50 in [6] was 900 nM.
Broadly, the Kd is the concentration at which binding is half-saturated. Turning to `CC(=O)N[C@H]1[C@H]([C@H](O)[C@H](O)CO)O[C@@](CCCc2ccccc2)(C(=O)O)C[C@@H]1O`, the Kd in data set [9] was 160 µM.
